Assays:
Citrobacter freundii [1] = assay: Antimicrobial activity against aac(6')-Ib-cr-positive Citrobacter freundii PU55 harboring GyrA T83I, ParC S80I mutant, wild-type GyrB, qnrA genes by agar dilution method; format: functional
Summary of the method: (§1)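 MICs were determined by the CLSI agar dilution method (M7-A7) and interpreted against CLSI M100-S17 breakpoints.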

Citrobacter freundii [2] = assay: Antimicrobial activity against aac(6')-Ib-cr-positive Citrobacter freundii PU55T harboring wild-type GyrA, ParC, GyrB and qnrA genes by agar dilution method
Enterobacter cloacae [3] = assay: Antimicrobial activity against aac(6')-Ib-cr-negative Enterobacter cloacae SH39 harboring GyrA S83I, ParC S80I mutant, wild-type GyrB and qnrA genes by agar dilution method; format: functional
Enterobacter cloacae [4] = assay: Antimicrobial activity against aac(6')-Ib-cr-negative Enterobacter cloacae SH39T harboring qnrA gene by agar dilution method; format: functional
Klebsiella pneumoniae [5] = assay: Antimicrobial activity against aac(6')-Ib-cr-negative Klebsiella pneumoniae SY22 harboring GyrA S83I, ParC S80I mutant, wild-type GyrB and qnrS genes by agar dilution method; format: functional; summary of the method: as §1
Klebsiella pneumoniae [6] = assay: Antimicrobial activity against aac(6')-Ib-cr-positive Klebsiella pneumoniae SY26 harboring GyrA S83I, ParC S80I mutant, wild-type GyrB and qnrB genes by agar dilution method; format: functional
Summary of the method: (§2)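 MICs were determined on clinical isolates by CLSI agar dilution (M7-A7) and interpreted against CLSI M100-S17 breakpoints.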

Klebsiella pneumoniae [7] = assay: Antimicrobial activity against aac(6')-Ib-cr-positive Klebsiella pneumoniae SY26T harboring wild-type GyrA, ParC, GyrB and qnrB genes by agar dilution method; format: functional
Summary of the method: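 Transconjugants were made by conjugating a qnr/aac(6')-Ib-cr donor with azide-resistant E. coli J53. MICs were read by CLSI agar dilution (M7-A7) and interpreted per M100-S17.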

Citrobacter freundii [8] = assay: Antimicrobial activity against aac(6')-Ib-cr-positive Citrobacter freundii TJ15 harboring GyrA T83I, ParC S80I mutant, wild-type GyrB, qnrB genes by agar dilution method; format: functional; summary of the method: as §1
Citrobacter freundii [9] = assay: Antimicrobial activity against aac(6')-Ib-cr-positive Citrobacter freundii TJ15T harboring wild-type GyrA, ParC, GyrB genes by agar dilution method; format: functional; summary of the method: as §1
Enterobacter cloacae [10] = assay: Antimicrobial activity against aac(6')-Ib-cr-negative Enterobacter cloacae WH42 harboring wild-type GyrA, ParC, GyrB and qnrA genes by agar dilution method; format: functional
Enterobacter cloacae [11] = assay: Antimicrobial activity against aac(6')-Ib-cr-negative Enterobacter cloacae WH42T harboring qnrA gene by agar dilution method; format: functional
Klebsiella pneumoniae [12] = assay: Antimicrobial activity against aac(6')-Ib-cr-positive Klebsiella pneumoniae WH99T harboring qnrB gene by agar dilution method; format: functional
Summary of the method: (§3)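 Transconjugants were made by conjugating a qnr/aac(6')-Ib-cr donor with azide-resistant E. coli J53. Selection used Trypticase soy agar with sodium azide 150 µg/ml and sulfamethoxazole 180 µg/ml. […] MICs were read by CLSI agar dilution (M7-A7) and interpreted per M100-S17.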

Escherichia coli [13] = assay: Antimicrobial activity against aac(6')-Ib-cr-negative Escherichia coli PU12 harboring GyrA S83L mutant, wild-type GyrB, ParC and qnrS genes by agar dilution method; format: functional; summary of the method: as §1
Escherichia coli [14] = assay: Antimicrobial activity against aac(6')-Ib-cr-positive Escherichia coli FJ3 harboring GyrA S83L, ParC S80R mutant, wild-type GyrB and qnrB genes by agar dilution method; format: functional; summary of the method: as §1
Escherichia coli [15] = assay: Antimicrobial activity against aac(6')-Ib-cr-positive Escherichia coli FJ3T harboring wild-type GyrA, ParC, GyrB and qnrB genes by agar dilution method
Enterobacter cloacae [16] = assay: Antimicrobial activity against aac(6')-Ib-cr-negative Enterobacter cloacae FJ61 harboring GyrA S83I, GyrA D87A, ParC S80I mutant, wild-type GyrB and qnrS genes by agar dilution method; format: functional
Enterobacter cloacae [17] = assay: Antimicrobial activity against aac(6')-Ib-cr-negative Enterobacter cloacae FJ61T harboring qnrS gene by agar dilution method; format: functional
Enterobacter cloacae [18] = assay: Antimicrobial activity against aac(6')-Ib-cr-positive Enterobacter cloacae FJ63 harboring GyrA S83I, GyrA D87A, ParC S80I mutant, wild-type GyrB and qnrS genes by agar dilution method; format: functional
Enterobacter cloacae [19] = assay: Antimicrobial activity against aac(6')-Ib-cr-positive Enterobacter cloacae FJ63T harboring qnrS gene by agar dilution method; format: functional
Enterobacter cloacae [20] = assay: Antimicrobial activity against aac(6')-Ib-cr-negative Enterobacter cloacae FJ67 harboring […] and qnrS genes by agar dilution method; format: functional
Enterobacter cloacae [21] = assay: Antimicrobial activity against aac(6')-Ib-cr-negative Enterobacter cloacae FJ67T harboring qnrS gene by agar dilution method; format: functional
Klebsiella pneumoniae [22] = assay: Antimicrobial activity against aac(6')-Ib-cr-positive Klebsiella pneumoniae GZ40 harboring GyrA S83I, ParC S80I mutant, wild-type GyrB and qnrB genes by agar dilution method; format: functional; summary of the method: as §1
Klebsiella pneumoniae [23] = assay: Antimicrobial activity against aac(6')-Ib-cr-positive Klebsiella pneumoniae GZ40T harboring qnrB gene by agar dilution method
Enterobacter cloacae [24] = assay: Antimicrobial activity against aac(6')-Ib-cr-negative Enterobacter cloacae GZ47 harboring qnrB and qnrS genes by agar dilution method; format: functional
Enterobacter cloacae [25] = assay: Antimicrobial activity against aac(6')-Ib-cr-negative Enterobacter cloacae GZ47T harboring qnrB gene by agar dilution method; format: functional
Enterobacter cloacae [26] = assay: Antimicrobial activity against aac(6')-Ib-cr-negative Enterobacter cloacae GZ51 harboring qnrA gene by agar dilution method; format: functional
Enterobacter cloacae [27] = assay: Antimicrobial activity against aac(6')-Ib-cr-negative Enterobacter cloacae GZ51T harboring qnrA gene by agar dilution method; format: functional
Citrobacter freundii [28] = assay: Antimicrobial activity against aac(6')-Ib-cr-positive Citrobacter freundii JN1 harboring GyrA T83I, ParC S80I mutant, wild-type GyrB and qnrA genes by agar dilution method; format: functional; summary of the method: as §1
Citrobacter freundii [29] = assay: Antimicrobial activity against aac(6')-Ib-cr-positive Citrobacter freundii JN1T by agar dilution method; format: functional; summary of the method: as §1
Klebsiella pneumoniae [30] = assay: Antimicrobial activity against aac(6')-Ib-cr-positive Klebsiella pneumoniae JN132 harboring GyrA S83I, ParC S80I mutant, wild-type GyrB and qnrB genes by agar dilution method; format: functional; summary of the method: as §2
Klebsiella pneumoniae [31] = assay: Antimicrobial activity against aac(6')-Ib-cr-positive Klebsiella pneumoniae JN132T harboring qnrB gene by agar dilution method; format: functional; summary of the method: as §3
Klebsiella pneumoniae [32] = assay: Antimicrobial activity against aac(6')-Ib-cr-positive Klebsiella pneumoniae JN41 harboring GyrA S83I, ParC S80I mutant, wild-type GyrB and qnrB genes by agar dilution method; format: functional; summary of the method: as §2
Klebsiella pneumoniae [33] = assay: Antimicrobial activity against aac(6')-Ib-cr-positive Klebsiella pneumoniae JN41T harboring qnrB gene by agar dilution method; format: functional; summary of the method: as §3
Citrobacter freundii [34] = assay: Antimicrobial activity against aac(6')-Ib-cr-negative Citrobacter freundii JN64 harboring GyrA T83I, wild-type ParC, GyrB and qnrA genes by agar dilution method; format: functional; summary of the method: as §1
Citrobacter freundii [35] = assay: Antimicrobial activity against aac(6')-Ib-cr-negative Citrobacter freundii JN64T harboring qnrA gene by agar dilution method; format: functional; summary of the method: as §1
Citrobacter freundii [36] = assay: Antimicrobial activity against aac(6')-Ib-cr-positive Citrobacter freundii JS33 harboring GyrA T83I mutant, wild-type ParC, GyrB, qnrA and qnrB genes by agar dilution method; format: functional; summary of the method: as §1
Citrobacter freundii [37] = assay: Antimicrobial activity against aac(6')-Ib-cr-positive Citrobacter freundii JS33T harboring qnrA gene by agar dilution method; format: functional; summary of the method: as §1
Klebsiella pneumoniae [38] = assay: Antimicrobial activity against aac(6')-Ib-cr-negative Klebsiella pneumoniae SY22T harboring qnrS gene by agar dilution method; format: functional; summary of the method: as §1
Klebsiella pneumoniae [39] = assay: Antimicrobial activity against aac(6')-Ib-cr-positive Klebsiella pneumoniae WH99 harboring wild-type GyrA, ParC, GyrB and qnrB genes by agar dilution method; format: functional; summary of the method: as §2
Escherichia coli [40] = assay: Antimicrobial activity against aac(6')-Ib-cr-negative Escherichia coli PU12T harboring wild-type GyrA, GyrB, ParC and qnrS genes by agar dilution method; format: functional; summary of the method: as §1

Measured: MIC

C[C@H]1COc2c(N3CCN(C)CC3)c(F)cc3c(=O)c(C(=O)O)cn1c23.C[C@H]1COc2c(N3CCN(C)CC3)c(F)cc3c(=O)c(C(=O)O)cn1c23.O [LEVOFLOXACIN]
1 µg/mL: Enterobacter cloacae [21]
2 µg/mL: Enterobacter cloacae [10] | Enterobacter cloacae [24] | Citrobacter freundii [36]
32 µg/mL: Citrobacter freundii [1] | Enterobacter cloacae [3] | Klebsiella pneumoniae [6]
> 32 µg/mL: Klebsiella pneumoniae [5] | Enterobacter cloacae [16] | Enterobacter cloacae [18] | Klebsiella pneumoniae [22] | Klebsiella pneumoniae [32]
4 µg/mL: Citrobacter freundii [8] | Escherichia coli [13] | Escherichia coli [14]
16 µg/mL: Citrobacter freundii [28]
8 µg/mL: Enterobacter cloacae [20] | Klebsiella pneumoniae [30] | Citrobacter freundii [34]
0.5 µg/mL: Enterobacter cloacae [4] | Citrobacter freundii [9] | Enterobacter cloacae [17] | Enterobacter cloacae [19] | Enterobacter cloacae [26] | Citrobacter freundii [35]
not listed: Klebsiella pneumoniae [38] | Klebsiella pneumoniae [39] | Escherichia coli [40]
0.25 µg/mL: all other assays above

O=C(O)c1cn(C2CC2)c2cc(N3CCNCC3)c(F)cc2c1=O [CIPROFLOXACIN]
> 32 µg/mL: Citrobacter freundii [1] | Klebsiella pneumoniae [5] | Klebsiella pneumoniae [6] | Klebsiella pneumoniae [22] | Citrobacter freundii [28] | Klebsiella pneumoniae [30] | Klebsiella pneumoniae [32]
2 µg/mL: Klebsiella pneumoniae [39]
16 µg/mL: Citrobacter freundii [8]
1 µg/mL: Citrobacter freundii [2] | Klebsiella pneumoniae [12] | Klebsiella pneumoniae [23] | Citrobacter freundii [29] | Klebsiella pneumoniae [31]
8 µg/mL: Citrobacter freundii [34]
4 µg/mL: Citrobacter freundii [36]
0.5 µg/mL: Klebsiella pneumoniae [38] | Klebsiella pneumoniae [7] | Klebsiella pneumoniae [33] | Citrobacter freundii [37]

CO/N=C(\C(=O)N[C@@H]1C(=O)N2C(C(=O)[O-])=C(C[N+]3(C)CCCC3)CS[C@H]12)c1csc(N)n1
1 µg/mL: Citrobacter freundii [1] | Klebsiella pneumoniae [5] | Klebsiella pneumoniae [12] | Citrobacter freundii [29] | Klebsiella pneumoniae [33]
8 µg/mL: Escherichia coli [14]
4 µg/mL: Escherichia coli [15] | Citrobacter freundii [35]
2 µg/mL: Escherichia coli [40] | Klebsiella pneumoniae [39] | Escherichia coli [13] | Klebsiella pneumoniae [30] | Klebsiella pneumoniae [31] | Klebsiella pneumoniae [32]
0.25 µg/mL: Citrobacter freundii [36]
0.5 µg/mL: Klebsiella pneumoniae [6]

Reference: ChEMBL document CHEMBL1275556, “High prevalence of plasmid-mediated quinolone resistance genes qnr and aac(6')-Ib-cr in clinical isolates of Enterobacteriaceae from nine teaching hospitals in China” (2008)
